Experiment [1] relates to HEp-2. As to the kind of experiment: Induction of cell cycle arrest in human Hep2 cells assessed accumulation at S phase at 50 ug/ml incubated for 24 hrs by propidium iodide staining based flow cytometry (reference value: 21.06%). The experiment is classed as functional. On the technique in general: A flow cytometer gives signals particle by particle.
Experiment [2] deals with HEp-2. As to the kind of experiment: Induction of cell cycle arrest in human Hep2 cells assessed accumulation at G0/G1 phase at 10 ug/ml incubated for 24 hrs by propidium iodide staining based flow cytometry (reference value: 74.51%). The format is functional.
Experiment [3] is described as follows: Reduction in PRKAA2 gene expression in human Hep2 cells at 50 ug/ml incubated for 24 hrs by real-time PCR method. The conditions noted are these: HEp-2. The experiment is classed as functional, cell-based. In a few lines: (§1)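 HEp-2 cells were treated 24 h at 10 or 50 µg/mL. Total RNA was extracted with Trizol, and 2 µg was reverse-transcribed. 50 ng cDNA went into TaqMan real-time PCR with beta-actin as endogenous control. Relative expression was calculated by the ∆∆CT method. Each experiment was run three times.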
For orientation: Quantitative PCR measures a nucleic acid by following its amplification.

Experiment [4] is described as follows: Cytotoxicity against human Hep2 cells assessed as cell viability at 50 ug/ml incubated for 24 hrs by MTS assay. The experiment is classed as functional. The conditions noted are these: HEp-2, 24 h, read-out: Activity. The procedure, abridged: (§2)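 Cells were held at 37 °C, 5% CO2 in humid air. HEp-2 (5 x 10³/well) and HCT-8 (7 x 10³/well) grew in DMEM + 10% heat-inactivated FBS and got compound (binary dilutions) 24 h after seeding. THP-1 (5 x 10³ cells, RPMI-1640 + 10% FBS) were added directly to the dilutions. Exposure lasted 24 h. MTS (CellTiter 96 AQueous One) read-out was absorbance at 490 nm.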
(In general: Tetrazolium assays rely on reduction of a dye to a coloured formazan, in cell work by metabolically active cells.)

Experiment [5] has as its system HCT-8. As to the kind of experiment: Induction of apoptosis in human HCT8 cells assessed necrosis level at 50 ug/ml incubated for 24 hrs by annexin V-FITC and propidium iodide staining based flow cytometry (reference value: 1.12%). The experiment is classed as functional.
The nature of experiment [6]: Cytotoxicity against human HCT8 cells assessed as cell viability at 12.5 ug/ml incubated for 24 hrs by MTS assay. The format is functional. The note with it: HCT-8, 24 h, read-out: Activity. In a few lines: as §2
For experiment [7], the system named is HEp-2. As to the kind of experiment: Induction of cell cycle arrest in human Hep2 cells assessed accumulation at G2/M phase incubated for 24 hrs by propidium iodide staining based flow cytometry. The format is functional.
In experiment [8] the test system is THP-1. As to the kind of experiment: Cytotoxicity against human THP1 cells assessed as cell viability at 12.5 ug/ml incubated for 24 hrs by MTS assay. The format is functional. The note with it: THP-1, 24 h, read-out: Activity. In a few lines:
as §2

Experiment [9] relates to HEp-2. As to the kind of experiment: Induction of cell cycle arrest in human Hep2 cells assessed accumulation at G2/M phase at 50 ug/ml incubated for 24 hrs by propidium iodide staining based flow cytometry (reference value: 7.82%). The experiment is classed as functional.
Experiment [10] in a line: Cytotoxicity against human HCT8 cells assessed as cell viability at 25 ug/ml incubated for 24 hrs by MTS assay. The experiment is classed as functional. The note with it: HCT-8, 24 h, read-out: Activity. In a few lines:
as §2

The nature of experiment [11]: Cytotoxicity against human HCT8 cells assessed as cell viability at 50 ug/ml incubated for 24 hrs by MTS assay. The format is functional. The note with it: HCT-8, 24 h, read-out: Activity. The procedure, abridged: as §2
In experiment [12] the test system is HEp-2. As to the kind of experiment: Induction of cell cycle arrest in human Hep2 cells assessed accumulation at G0/G1 phase at 50 ug/ml incubated for 24 hrs by propidium iodide staining based flow cytometry (reference value: 74.51%). The format is functional.
Experiment [13] in a line: Cytotoxicity against human Hep2 cells assessed as cell viability at 25 ug/ml incubated for 24 hrs by MTS assay. The format is functional. The conditions noted are these: HEp-2, 24 h, read-out: Activity. The procedure, abridged: as §2
The subject of experiment [14] is HEp-2. As to the kind of experiment: Induction of cell cycle arrest in human Hep2 cells assessed accumulation at G2/M phase at 10 ug/ml incubated for 24 hrs by propidium iodide staining based flow cytometry (reference value: 7.82%). The experiment is classed as functional.
In experiment [15] the test system is HEp-2. As to the kind of experiment: Induction of cell cycle arrest in human Hep2 cells assessed accumulation at S phase at 10 ug/ml incubated for 24 hrs by propidium iodide staining based flow cytometry (reference value: 21.06%). The experiment is classed as functional.
The test system of experiment [16] is HCT-8. As to the kind of experiment: Induction of apoptosis in human HCT8 cells assessed late apoptosis level at 50 ug/ml incubated for 24 hrs by annexin V-FITC and propidium iodide staining based flow cytometry (reference value: 4.8%). The experiment is classed as functional.
Experiment [17] in a line: Reduction in PRKAA1 gene expression in human Hep2 cells at 10 ug/ml incubated for 24 hrs by real-time PCR method. The format is functional, cell-based. The note with it: HEp-2. The procedure, abridged:
as §1

Experiment [18] can be described thus: Reduction in PRKAA2 gene expression in human Hep2 cells at 10 ug/ml incubated for 24 hrs by real-time PCR method. The experiment is classed as functional, cell-based. The note with it: HEp-2. The procedure, abridged:
as §1

Experiment [19] has as its system THP-1. As to the kind of experiment: Cytotoxicity against human THP1 cells assessed as cell viability at 25 ug/ml incubated for 24 hrs by MTS assay. The conditions noted are these: THP-1, 24 h, read-out: Activity. The experiment is classed as functional. In a few lines:
as §2

Experiment [20] deals with HCT-8. As to the kind of experiment: Induction of apoptosis in human HCT8 cells assessed viable cells level at 50 ug/ml incubated for 24 hrs by annexin V-FITC and propidium iodide staining based flow cytometry (reference value: 93.3%). The experiment is classed as functional.
Experiment [21] has as its system THP-1. As to the kind of experiment: Cytotoxicity against human THP1 cells assessed as cell viability at 50 ug/ml incubated for 24 hrs by MTS assay. The experiment is classed as functional. The note with it: THP-1, 24 h, read-out: Activity. In a few lines:
as §2

Experiment [22] has as its system HCT-8. As to the kind of experiment: Induction of apoptosis in human HCT8 cells assessed early apoptosis level at 50 ug/ml incubated for 24 hrs by annexin V-FITC and propidium iodide staining based flow cytometry (reference value: 0.75%). The format is functional.
Experiment [23] is described as follows: Cytotoxicity against human Hep2 cells assessed as cell viability at 12.5 ug/ml incubated for 24 hrs by MTS assay. The experiment is classed as functional. The conditions noted are these: HEp-2, 24 h, read-out: Activity. The procedure, abridged:
as §2

Experiment [24] in a line: Reduction in PRKAA1 gene expression in human Hep2 cells at 50 ug/ml incubated for 24 hrs by real-time PCR method. The format is functional, cell-based. The conditions noted are these: HEp-2. The procedure, abridged:
as §1

The results in this text go back to ChEMBL document CHEMBL3603756, “Synthesis and apoptotic activity of new pyrazole derivatives in cancer cell lines” (2015).

Calls of active or inactive are those of the source. The rule behind the calls is not given here.

Regarding `Cn1cc(C(=O)/N=C2\SCC(C)(O)N2c2ccc(Br)cc2)cn1` (stereo not given), the Activity in [1] is 28.71%; in [2], 62.35%; in experiment [5] it was 1.34%; in experiment [7], “Dose-dependent effect”; in experiment [9] it was 39.46%; in [12] it was 37.33%. Besides, the Activity in [14] is recorded as 19.88%; in experiment [15], 19.2%; in [16], 6.76%; in experiment [20], 85.7%; in [22], 6.22%. The result in [3], in [17], in experiment [18] and in [24] was Active. In addition, the viability at 50 µg/mL came out at 91% in experiment [4], 85.7% in experiment [11] and 33.9% in experiment [21]. For the same compound, the viability at 12.5 µg/mL in experiment [6] was found to be 98%; in experiment [8] it was 95%; in [23], 100%. Besides, the viability at 25 µg/mL came out at 95% in experiment [10], 92% in experiment [13] and 67.4% in experiment [19].
With `Cn1cc(C(=O)NC(=S)Nc2ccc(I)cc2)cn1`, the Activity in experiment [1] is 24.79%; in experiment [2], 71.62%; in [5], 1.25%; in [7], “Dose-dependent effect”; in experiment [9], 15.88%; in experiment [12], 74.24%. The Activity in [14] amounted to 11.98%; in experiment [15] it was 17.26%; in [16], 3.1%; in [20], 93.3%; in [22], 2.31%. For the same compound, the outcome in [3], in [17], in experiment [18] and in [24] was Active. In addition, the values for the viability at 50 µg/mL in [4], in [11] and in experiment [21] were 93%, 93.3% and 35.2%, respectively. Further, the viability at 12.5 µg/mL in experiment [6], in [8] and in experiment [23] was 100% each time. Besides, the viability at 25 µg/mL was 100% in experiment [10], 100% in experiment [13] and 79.3% in experiment [19].
Turning to `Cn1cc(C(=O)NC(=S)Nc2ccccc2I)cn1`, the Activity is 18.14% in experiment [1]; 76.4% in experiment [2]; 2.49% in [5]; “Dose-dependent effect” in experiment [7]; 15.92% in [9]; 67.6% in [12]. Further, the Activity turned out to be 6.86% in experiment [14]; 21.88% in [15]; 3.75% in experiment [16]; 91.8% in experiment [20]; 2.01% in [22]. Further, the result in [3], in experiment [17], in experiment [18] and in experiment [24] was Active. The figures for the viability at 50 µg/mL in experiment [4], in experiment [11] and in [21] were 90%, 91.8% and 31.3%, respectively. For the same compound, the viability at 12.5 µg/mL in experiment [6], in experiment [8] and in [23] was 100% each time. Also, the viability at 25 µg/mL in experiment [10] turned out to be 100%; in experiment [13], 100%; in [19], 84%.
As for `Cn1cc(C(=O)NC(=S)Nc2ccc(Br)cc2)cn1`, the Activity was 22.6% in experiment [1]; 75.28% in experiment [2]; 1.73% in [5]; “Dose-dependent effect” in experiment [7]; 18.75% in [9]; 67.63% in experiment [12]. Besides, the Activity in [14] worked out at 9.91%; in experiment [15], 16.97%; in experiment [16] it was 3.83%; in [20], 91.7%; in experiment [22], 2.78%. The result in [3], in [17], in experiment [18] and in experiment [24] was Active. Further, the viability at 50 µg/mL in [4] was 90%; in [11] it was 91.7%; in experiment [21], 37%. Moreover, the viability at 12.5 µg/mL in [6], in experiment [8] and in experiment [23] was 100% in each case. For the same compound, the viability at 25 µg/mL in experiment [10] came to 100%; in experiment [13], 100%; in [19], 72.9%.
On to `Cc1cs/c(=N\C(=O)c2cnn(C)c2)n1-c1ccc(Br)cc1`, for which the Activity was 24.2% in [1]; 74.24% in experiment [2]; 2.66% in [5]; “Dose-dependent effect” in experiment [7]; 19.45% in experiment [9]; 63.34% in [12]. The Activity in [14] worked out at 7.76%; in experiment [15], 21.45%; in experiment [16], 3.44%; in [20] it was 89.4%; in experiment [22] it was 4.47%. Also, the outcome in experiment [3], in experiment [17], in [18] and in experiment [24] was Active. The results for the viability at 50 µg/mL in [4], in experiment [11] and in experiment [21] were 85%, 89.4% and 41.6%, respectively. Moreover, the results for the viability at 12.5 µg/mL in experiment [6], in [8] and in experiment [23] were 100%, 97% and 100%, respectively. Further, the viability at 25 µg/mL came out at 97% in experiment [10], 95% in experiment [13] and 87.6% in experiment [19].
